The source made the active and inactive calls. The calls are words filed in the database; no cut-off is given here.
Legend:
[1] = Partition coefficient, log p in n-octanol/phosphate buffer at pH 7.4; format: physicochemical
How it was run: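 Partitioning between n-octanol and phosphate buffer pH 7.4 at 25 ± 1 °C.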

[2] = Stability assessed as half life in hydrochloric acid buffer at pH 1.2; format: physicochemical
How it was run: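 10 mg prodrug in 900 ml HCl buffer pH 1.2 (0.05 M, ionic strength 0.5 set with KCl) at 37 ± 1 °C for 10 h. Remaining prodrug followed by UV at 251 and 285 nm; first-order kinetics, triplicate.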

[3] = Stability assessed as half life in phosphate buffer at pH 7.4; format: physicochemical
How it was run: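 Same set-up in phosphate buffer pH 7.4 (0.05 M, ionic strength 0.5 with KCl), 37 ± 1 °C, 10 h. Remaining prodrug read by UV at 255 and 290 nm; first-order kinetics, triplicate.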

Rattus norvegicus [4] = assay: Antiinflammatory activity against TNBS-induced po dosed Wistar rat colitis model assessed as inhibition of MPO activity in neutrophils per 100 mg of tissue; format: functional
How it was run: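 Colonic tissue from TNBS-colitis rats given oral treatment; MPO measured by the Krawisz method, one unit degrading […] hydrogen peroxide at 25 °C; reported as mU per 100 mg wet tissue.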

Rattus norvegicus [5] = species: Rattus norvegicus; assay: Antiinflammatory activity against TNBS-induced Wistar rat colitis model assessed as decrease in ratio of colon to body weight treated rectally 3 days after TNBS induction for 8 days measured after 24 hrs of last treatment; format: functional, organism-based; settings: in the assay text read “treated orally” for “treated rectally”
How it was run: (§1)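 Wistar rats (200–250 g, 12–15 weeks, n = 6/group), fasted 48 h, given TNBS 100 mg/kg in 50% ethanol (500 µl) intrarectally 8 cm via catheter under light ether; untreated 3 days, then dosed (controls got 1% carboxymethylcellulose); 11-day study. Sacrificed 24 h after last dose under isoflurane; 8 cm colon excised, colon/body weight ratio taken; mean of six.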

[6] = Half life in rat fecal matter assessed as release of 4-aminosalicylic acid; format: ADME, tissue-based, Feces; settings: in vitro
How it was run: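 Prodrug in phosphate buffer pH 7.4 (250 µg/ml, diluted to 50 µg/ml in 5 ml) added to 1 g fresh rat feces; incubated 37 °C anaerobically in a CO2 incubator for up to 20 h. Remaining prodrug read by UV at 255 nm (4AP) or 290 nm (4AT) against calibration curves; first-order fits, triplicate, mean K.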

Rattus norvegicus [7] = assay: Antiinflammatory activity against TNBS-induced Wistar rat colitis model assessed as decrease in severity of inflammation treated po 3 days after TNBS induction measured on day 7; format: functional, organism-based
How it was run: (§2)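 TNBS colitis in Wistar rats (100 mg/kg in 50% ethanol, intrarectal, 48 h fast), left untreated 3 days before dosing, vehicle 1% carboxymethylcellulose. Weight loss, stool consistency and rectal bleeding scored daily over 11 days; the daily clinical activity score is the average of the three, 0 (healthy) to 4 (maximal colitis); mean of six rats.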

Rattus norvegicus [8] = assay: Half life in TNBS-induced po dosed Wistar rat colitis model assessed as assessed as release of 4-aminosalicylic acid; format: ADME, organism-based; settings: in vivo
Liver = assay: Toxicity in rat liver; format: tissue-based; settings: in vivo
Rattus norvegicus [9] = assay: Antiinflammatory activity against TNBS-induced Wistar rat colitis model assessed as decrease in ratio of colon to body weight treated po 3 days after TNBS induction for 8 days measured after 24 hrs of last treatment; format: functional; how it was run: as §1
Rattus norvegicus [10] = assay: Ulcerogenic effect in rat colon assessed as ulcer index at 2258.01 mg/kg by Rainsford's cold stress method; format: toxicity, organism-based; set-up: dose 2258.01 mg/kg; settings: in vivo
Pancreas = assay: Toxicity in rat pancreas; format: tissue-based; settings: in vivo
[11] = Aqueous solubility of the compound; format: physicochemical; settings: water (aqueous)
How it was run: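 Solubility in distilled water at room temperature (25 ± 1 °C).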

Rattus norvegicus [12] = species: Rattus norvegicus; assay: Antiinflammatory activity against TNBS-induced Wistar rat colitis model assessed as decrease in severity of inflammation treated rectally 3 days after TNBS induction measured on day 7; format: functional, organism-based; settings: in the assay text read “treated orally” for “treated rectally”; how it was run: as §2
Rattus norvegicus [13] = assay: Ulcerogenic effect in rat colon assessed as ulcer index at 2263.75 mg/kg by Rainsford's cold stress method; format: toxicity, organism-based; set-up: dose 2263.75 mg/kg; settings: in vivo
Rattus norvegicus [14] = assay: Ulcerogenic effect in rat colon assessed as ulcer index at 1154.30 mg/kg by Rainsford's cold stress method; format: toxicity, organism-based; set-up: dose 1154.3 mg/kg; settings: in vivo, 1154.3 mg/kg
Rattus norvegicus [15] = assay: Inhibition of TNBS-induced morphological change in rectaly administered Wistar rat colon; format: functional, organism-based
Rattus norvegicus [16] = species: Rattus norvegicus; assay: Antiinflammatory activity against TNBS-induced Wistar rat colitis model assessed as decrease in severity of inflammation treated rectally 3 days after TNBS induction for 8 days measured after 24 hrs of last treatment; format: functional, organism-based; how it was run: as §2
Rattus norvegicus [17] = assay: Half life in TNBS-induced po dosed Wistar rat colitis model assessed as assessed as release of 5-aminosalicylic acid; format: ADME, organism-based; settings: in vivo
Rattus norvegicus [18] = assay: Ulcerogenic effect in rat colon assessed as ulcer index at 3000 mg/kg by Rainsford's cold stress method; format: toxicity, organism-based; set-up: dose 3000 mg/kg; settings: in vivo

Work on `Nc1ccc(C(=O)N[C@@H](Cc2c[nH]c3ccccc23)C(=O)[O-])c(O)c1.[Na+]` yielded a logD [1] of -0.19, a half-life [2] greater than 10 h and a half-life [3] greater than 10 h. The Activity (Rattus norvegicus [4]) was 49.24 mU, the Activity (Rattus norvegicus [5]) was “Active” and the t1/2 [6] was 5.72 h. For the same molecule, the Activity (Rattus norvegicus [7]) was “Active”, the t1/2 (Rattus norvegicus [8]) was 6 h and the Activity (Liver) was “Non-toxic”. The Ratio (Rattus norvegicus [9]) was 0.0071, the UI (Rattus norvegicus [10]) was 8.4 and the Activity (Pancreas) was “Non-toxic”. The solubility [11] was 260 mg/mL and the Activity (Rattus norvegicus [12]) was “Active”.
For `Nc1ccc(C(=O)N[C@H](Cc2ccccc2)C(=O)[O-])c(O)c1.[Na+]`, the logD [1] was -0.21, the half-life [2] was greater than 10 h and the half-life [3] was greater than 10 h. For the same molecule, the Activity (Rattus norvegicus [4]) was 46.57 mU, the Activity (Rattus norvegicus [5]) was “Active” and the t1/2 [6] was 6.87 h. The UI (Rattus norvegicus [13]) was 6, the Activity (Rattus norvegicus [7]) was “Active” and the t1/2 (Rattus norvegicus [8]) was 6 h. For the same molecule, the Activity (Liver) was “Non-toxic”, the Ratio (Rattus norvegicus [9]) was 0.0073 and the Activity (Pancreas) was “Non-toxic”. For the same molecule, the solubility [11] was 330 mg/mL and the Activity (Rattus norvegicus [12]) was “Active”.
With `Nc1ccc(C(=O)O)c(O)c1` [AMINOSALICYLIC ACID] the logD [1] was 1.01, the Activity (Rattus norvegicus [4]) was 70.51 mU and the Activity (Rattus norvegicus [5]) was “Active”. For the same molecule, the Activity (Rattus norvegicus [7]) was “Active”, the UI (Rattus norvegicus [14]) was 69.61 and the Activity (Rattus norvegicus [12]) was “Active”.
For `N[C@H](Cc1ccccc1)C(=O)O` [D-PHENYLALANINE], the Activity (Rattus norvegicus [15]) was “Active”, the Activity (Rattus norvegicus [4]) was 61.43 mU and the Activity (Rattus norvegicus [5]) was “Active”. For the same molecule, the Activity (Rattus norvegicus [7]) was “Active”, the Activity (Rattus norvegicus [16]) was “Active” and the Activity (Rattus norvegicus [12]) was “Active”.
For `Nc1ccc(O)c(C(=O)O)c1` [MESALAMINE], the Activity (Rattus norvegicus [4]) was 60.85 mU, the Activity (Rattus norvegicus [7]) was “Active” and the UI (Rattus norvegicus [14]) was 60.03. The Activity (Rattus norvegicus [12]) was “Active”.
`Nc1ccc(S(=O)(=O)Nc2ccccn2)cc1` [SULFAPYRIDINE] gave a t1/2 (Rattus norvegicus [17]) of 2 h.
For `O=C(O)c1cc(/N=N/c2ccc(S(=O)(=O)Nc3ccccn3)cc2)ccc1O` [SULFASALAZINE], the Activity (Rattus norvegicus [4]) was 46.63 mU, the Activity (Rattus norvegicus [7]) was “Active” and the t1/2 (Rattus norvegicus [17]) was 2 h. For the same molecule, the UI (Rattus norvegicus [18]) was 5.83 and the Activity (Rattus norvegicus [12]) was “Active”.
With `N[C@@H](Cc1c[nH]c2ccccc12)C(=O)O` [TRYPTOPHAN] the Activity (Rattus norvegicus [15]) was “Active”, the Activity (Rattus norvegicus [4]) was 72.25 mU and the Activity (Rattus norvegicus [5]) was “Active”. For the same molecule, the Activity (Rattus norvegicus [7]) was “Active”, the Activity (Rattus norvegicus [16]) was “Active” and the Activity (Rattus norvegicus [12]) was “Active”.
